Measurements: ChEMBL document CHEMBL4229353, “Synthesis and antiviral evaluation of cyclopentyl nucleoside phosphonates” (Eur J Med Chem, 2018)

What was measured:
Human alphaherpesvirus 1 = assay: Antiviral activity against thymidine kinase-deficient ACV-resistant Herpes simplex virus 1 KOS infected in HEL cells assessed as […] measured after 2 to 3 days post infection; type: functional, organism-based; settings: Human alphaherpesvirus 1, KOS
Outline: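 Confluent HEL fibroblast monolayers in 96-well plates were inoculated with 100 CCID50 of HSV-1 (KOS or TK-deficient ACV-resistant KOS). After 2 h adsorption, the inoculum was removed and cells were incubated with varying compound concentrations. Virus-induced cytopathicity was recorded at 2-3 days post-infection.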

[1] = Cytotoxicity against HEL cells assessed as alteration in cell morphology after 3 days by microscopic analysis; type: cell-based; settings: human
Outline: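 Uninfected HEL cell cultures were exposed to graded compound concentrations. MCC is the lowest concentration producing a microscopically detectable alteration of cell morphology.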

Human alphaherpesvirus 3 [2] = assay: Antiviral activity against thymidine kinase deficient Varicella-Zoster virus 07-1 infected in HEL cells assessed as inhibition of plaque formation measured after 5 days post infection; type: functional, organism-based; settings: Human alphaherpesvirus 3, 07-1, HEL, 120 h
Outline: (§1)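 Confluent HEL fibroblast monolayers in 96-well plates were inoculated with 20 PFU of VZV (Oka or TK– strain 07-1). After 2 h adsorption, the inoculum was removed and cultures were incubated with varying compound concentrations. Plaque formation was recorded at 5 days post-infection.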

Human alphaherpesvirus 3 [3] = assay: Antiviral activity against thymidine kinase expressing Varicella-Zoster virus Oka infected in HEL cells assessed as inhibition of plaque formation measured after 5 days post infection; type: functional, organism-based; settings: Human alphaherpesvirus 3, strain Oka vaccine, 120 h; outline: as §1
Human alphaherpesvirus 2 = assay: Antiviral activity against Herpes simplex virus 2 G infected in HEL cells assessed as […] measured after 2 to 3 days post infection; type: functional, organism-based; settings: Human alphaherpesvirus 2, strain G
Outline: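 Confluent HEL fibroblast monolayers were infected with 100 CCID50 of virus, and the inoculum was removed after 2 h adsorption. Cells were then cultured with serial compound concentrations. Virus-induced cytopathicity was scored at 2-3 days (HSV) or 6-7 days (HCMV) post-infection.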

[4] = Cytostatic activity against HEL cells after 3 days by Coulter counting method; type: cell-based; settings: human
Outline: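 HEL cells were seeded at 5 x 10^3 cells/well and left to proliferate for 24 h. Medium with graded compound concentrations was then added, followed by 3 days at 37 °C. Cells were counted with a Coulter counter. CC50, the concentration halving proliferation relative to untreated controls, was read from plots of cell number (% of control) versus concentration.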

Compound	EC50 (Human alphaherpesvirus 1) [µM]	MCC at 72 h [1] [µM]	EC50 (Human alphaherpesvirus 3 [2]) [µM]	EC50 (Human alphaherpesvirus 3 [3]) [µM]	EC50 (Human alphaherpesvirus 2) [µM]	CC50 at 72 h [4] [µM]
Nc1ccn([C@@H]2C[C@H](OCP(=O)(O)O)C[C@H]2O)c(=O)n1	> 327	> 327	> 327	> 327	> 327	
Nc1ncnc2c1ncn2[C@@H]1C[C@H](OCP(=O)(O)O)C[C@H]1O	161	> 303	> 303	> 303	132	
Nc1nc2c(ncn2[C@@H]2C[C@H](OCP(=O)(O)O)C[C@H]2O)c(=O)[nH]1	99	> 289	8.83	5.35	57.9	> 289
Nc1ncnc2c1ncn2[C@@H]1C[C@H](OCP(=O)(O)O)[C@@H](O)C1	> 303	> 303	79	258	> 303	
Cc1cn([C@@H]2C[C@H](OCP(=O)(O)O)[C@@H](O)C2)c(=O)[nH]c1=O	9.89	> 247	5.73	23.1	92.3	69.4
Nc1nc2c(ncn2[C@@H]2C[C@H](OCP(=O)(O)O)[C@@H](O)C2)c(=O)[nH]1	14.1	> 289	8.38	17.1	33.9	> 289
Cc1cn([C@@H]2C[C@H](OCP(=O)(O)O)C[C@H]2O)c(=O)[nH]c1=O	> 247	> 247	> 247	> 247	> 247	
CC(C)OC(=O)[C@H](C)NP(=O)(CO[C@H]1C[C@@H](n2cnc3c(=O)[nH]c(N)nc32)C[C@@H]1O)N[C@@H](C)C(=O)OC(C)C	35	> 175	29.8	35	85.5	> 175
Nc1ccn([C@@H]2C[C@H](OCP(=O)(O)O)[C@@H](O)C2)c(=O)n1	> 327	> 327	> 327	> 327	> 327	
CC(C)OC(=O)[C@H](C)NP(=O)(CO[C@@H]1C[C@@H](O)[C@H](n2cnc3c(=O)[nH]c(N)nc32)C1)N[C@@H](C)C(=O)OC(C)C	> 175	> 175	> 175	66.6	> 175	> 175
Nc1nc2c(ncn2COCCO)c(=O)[nH]1 [ACYCLOVIR]	> 88	> 444	14.1	3.37	0.29	> 444
O=c1[nH]c(=O)n([C@H]2C[C@H](O)[C@@H](CO)O2)cc1/C=C/Br [BRIVUDINE]	> 30	> 300	3.39	0.021	> 30	> 300
Nc1ccn(C[C@@H](CO)OCP(=O)(O)O)c(=O)n1 [CIDOFOVIR]		> 358			2.27	> 358
Nc1nc2c(ncn2COC(CO)CO)c(=O)[nH]1 [GANCICLOVIR]	3.91	> 391			0.019	> 391
